Results published in ChEMBL document CHEMBL2169746, “Design, synthesis, and antitumor evaluation of 2,4,6-triaryl pyridines containing chlorophenyl and phenolic moiety” (Eur J Med Chem, 2012).

Columns and labels:
T47D = experiment: Cytotoxicity against human T47D cells after 2 days by cell counting kit-8 analysis; type: functional, cell-based; settings: 48 h
Procedure, shortened: (§1)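 Cells grown per supplier's instructions, seeded at 2-4 × 10⁴ cells/well and incubated overnight in medium with 10% FBS at 37 °C, 5% CO₂. On day 2, after 4 h FBS starvation, medium was replaced with medium containing graded compound concentrations. Absorbance read at 450 nm. IC50 from a four-parameter logistic fit. Three independent experiments in triplicate, mean ± S.D.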

HCT-15 = experiment: Cytotoxicity against human HCT15 cells after 2 days by cell counting kit-8 analysis; type: functional, cell-based; settings: HCT-15, 48 h; procedure, shortened: as §1
DU-145 = experiment: Cytotoxicity against human DU145 cells after 2 days by cell counting kit-8 analysis; type: functional, cell-based; settings: DU-145, 48 h; procedure, shortened: as §1
HEK293 = experiment: Cytotoxicity against human HEK293 cells after 2 days by cell counting kit-8 analysis; type: cell-based; settings: HEK293, 48 h; procedure, shortened: as §1
[1] = molecular target: DNA topoisomerase 2-alpha (Homo sapiens) (UniProt P11388); experiment: Inhibition of human DNA topoisomerase-2alpha-mediated relaxation of supercoiled pBR322 at 20 uM after 30 mins using ethidium bromide staining by agarose gel electrophoresis
Procedure, shortened: (§2)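 200 ng supercoiled pBR322 with 1 unit human topo IIα, with or without compound. Buffer was 10 mM Tris-HCl pH 7.9, 50 mM NaCl, 5 mM MgCl₂, 1 mM EDTA, 1 mM ATP and bovine serum albumin. Incubated 30 min at 30 °C, stopped with EDTA. Products run on 1% agarose gel, 25 V, 4 h, TAE buffer. Compound stocks 20 mM in DMSO.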

[2] = molecular target: DNA topoisomerase 2-alpha (Homo sapiens) (UniProt P11388); experiment: Inhibition of human DNA topoisomerase-2alpha-mediated relaxation of supercoiled pBR322 at 100 uM after 30 mins using ethidium bromide staining by agarose gel electrophoresis; procedure, shortened: as §2
[3] = molecular target: T1, DNA topoisomerase 1 (Homo sapiens) (UniProt P11387); experiment: Inhibition of recombinant human DNA topoisomerase-1-mediated relaxation of supercoiled pBR322 at 20 uM after 30 mins using ethidium bromide staining by agarose gel electrophoresis
T1 sequence (whole entry): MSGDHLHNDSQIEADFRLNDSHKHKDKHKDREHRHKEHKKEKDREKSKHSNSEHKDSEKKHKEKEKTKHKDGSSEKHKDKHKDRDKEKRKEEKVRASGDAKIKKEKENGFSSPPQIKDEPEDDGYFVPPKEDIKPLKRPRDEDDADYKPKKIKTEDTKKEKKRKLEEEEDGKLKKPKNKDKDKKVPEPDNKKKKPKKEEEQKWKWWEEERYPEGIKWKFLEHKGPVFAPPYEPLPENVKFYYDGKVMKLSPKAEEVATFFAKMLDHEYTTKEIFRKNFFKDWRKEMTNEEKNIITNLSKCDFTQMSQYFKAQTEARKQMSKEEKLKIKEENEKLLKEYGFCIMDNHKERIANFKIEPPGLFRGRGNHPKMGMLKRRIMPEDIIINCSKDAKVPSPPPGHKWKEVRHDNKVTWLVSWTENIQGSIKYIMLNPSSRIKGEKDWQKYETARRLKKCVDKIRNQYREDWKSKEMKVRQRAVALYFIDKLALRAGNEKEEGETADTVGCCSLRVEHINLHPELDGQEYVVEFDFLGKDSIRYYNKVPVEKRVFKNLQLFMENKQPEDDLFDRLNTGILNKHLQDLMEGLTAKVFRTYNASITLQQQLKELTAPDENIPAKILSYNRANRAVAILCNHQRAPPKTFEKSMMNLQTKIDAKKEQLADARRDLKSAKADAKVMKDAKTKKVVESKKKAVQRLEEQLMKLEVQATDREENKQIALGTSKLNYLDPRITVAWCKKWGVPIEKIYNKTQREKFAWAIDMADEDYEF
Procedure, shortened: (§3)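 Compounds from 20 mM DMSO stocks. 100 ng pBR322 plasmid DNA with 1 unit recombinant human topo I, with or without compound, 37 °C for 30 min. Relaxation buffer was 10 mM Tris-HCl pH 7.9, 150 mM NaCl, 0.1% BSA, 1 mM spermidine. Relaxation of supercoiled DNA assessed by gel imaging.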

[4] = molecular target: T1, DNA topoisomerase 1 (Homo sapiens); experiment: Inhibition of recombinant human DNA topoisomerase-1-mediated relaxation of supercoiled pBR322 at 100 uM after 30 mins using ethidium bromide staining by agarose gel electrophoresis; procedure, shortened: as §3

Sequence of DNA topoisomerase 2-alpha (Homo sapiens) (P11388 whole entry): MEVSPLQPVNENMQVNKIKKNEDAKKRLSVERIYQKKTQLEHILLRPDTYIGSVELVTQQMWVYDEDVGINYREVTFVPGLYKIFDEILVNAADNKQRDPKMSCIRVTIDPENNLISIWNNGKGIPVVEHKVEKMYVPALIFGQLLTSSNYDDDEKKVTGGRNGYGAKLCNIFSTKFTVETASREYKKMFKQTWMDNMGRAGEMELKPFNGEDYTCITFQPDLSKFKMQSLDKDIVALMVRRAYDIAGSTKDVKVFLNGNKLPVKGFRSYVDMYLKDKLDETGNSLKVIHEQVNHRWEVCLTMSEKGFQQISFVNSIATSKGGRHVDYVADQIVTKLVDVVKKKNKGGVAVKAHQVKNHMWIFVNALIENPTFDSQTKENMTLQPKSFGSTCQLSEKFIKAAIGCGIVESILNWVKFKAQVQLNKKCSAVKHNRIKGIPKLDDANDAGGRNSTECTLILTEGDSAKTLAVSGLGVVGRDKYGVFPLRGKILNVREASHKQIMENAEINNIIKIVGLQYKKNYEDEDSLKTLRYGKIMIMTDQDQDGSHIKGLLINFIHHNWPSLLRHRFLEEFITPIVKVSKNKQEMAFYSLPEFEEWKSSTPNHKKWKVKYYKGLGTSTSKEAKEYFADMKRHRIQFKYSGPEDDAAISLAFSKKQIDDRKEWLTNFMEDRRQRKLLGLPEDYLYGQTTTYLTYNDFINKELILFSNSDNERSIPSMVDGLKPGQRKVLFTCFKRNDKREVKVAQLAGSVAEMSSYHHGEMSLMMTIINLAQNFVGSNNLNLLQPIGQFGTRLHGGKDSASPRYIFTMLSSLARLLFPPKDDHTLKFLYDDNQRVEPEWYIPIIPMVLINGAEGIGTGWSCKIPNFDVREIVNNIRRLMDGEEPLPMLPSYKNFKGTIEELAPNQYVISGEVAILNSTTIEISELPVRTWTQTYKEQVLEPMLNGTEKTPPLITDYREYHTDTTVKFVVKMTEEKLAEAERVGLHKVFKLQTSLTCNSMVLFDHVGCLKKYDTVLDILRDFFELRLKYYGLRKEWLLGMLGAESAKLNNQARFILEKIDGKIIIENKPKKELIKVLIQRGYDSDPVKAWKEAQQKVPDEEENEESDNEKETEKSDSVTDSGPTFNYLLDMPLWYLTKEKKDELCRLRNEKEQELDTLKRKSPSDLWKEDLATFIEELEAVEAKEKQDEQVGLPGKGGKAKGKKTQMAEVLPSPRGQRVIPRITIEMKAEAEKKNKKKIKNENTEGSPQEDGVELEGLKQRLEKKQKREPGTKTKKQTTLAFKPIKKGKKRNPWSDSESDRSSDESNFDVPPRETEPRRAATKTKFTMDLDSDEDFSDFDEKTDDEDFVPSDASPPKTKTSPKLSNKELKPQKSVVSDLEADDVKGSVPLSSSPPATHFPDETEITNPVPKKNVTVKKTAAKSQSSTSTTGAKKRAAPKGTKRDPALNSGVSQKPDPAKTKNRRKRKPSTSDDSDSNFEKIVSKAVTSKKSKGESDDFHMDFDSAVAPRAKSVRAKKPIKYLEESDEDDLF

SMILES | inhibition [1] [%] | inhibition [2] [%] | inhibition [3] [%] | inhibition [4] [%] | IC50 (T47D) [µM] | IC50 (HCT-15) [µM] | IC50 (DU-145) [µM] | IC50 (HEK293) [µM]
Oc1ccc(-c2cc(-c3cccc(Cl)c3)nc(-c3cccs3)c2)cc1 | 0 | 72.4 | 0 | 52.4 | 5.35 | 5.05 | 5.74 | 2.72
Oc1ccc(-c2cc(-c3cccc(Cl)c3)nc(-c3ccccn3)c2)cc1 | 0 | 67.5 | 0 | 59.4 | 27.9 | 28.2 | 35.2 | 25.4
Oc1ccc(-c2cc(-c3cccnc3)nc(-c3cccc(Cl)c3)c2)cc1 | 0 | 46.9 | 0 | 55.2 | 25.7 | 21.3 | 22.9 | 25.7
Oc1cccc(-c2cc(-c3ccc(Cl)cc3)nc(-c3ccccn3)c2)c1 | 13.1 | 59.4 | 0 | 30 | 13.9 | 13.5 | 8.09 | 14
Oc1cccc(-c2cc(-c3ccsc3)nc(-c3ccccc3Cl)c2)c1 | 15.7 | 77.1 |  | 0 | 2.44 | 2.5 | 1.97 | 2.72
Oc1cccc(-c2cc(-c3cccc(Cl)c3)nc(-c3cccs3)c2)c1 | 39 | 80.4 |  | 7.6 | 3.41 | 2.61 | 2.65 | 3.15

More lines, main results first:

inhibition [1] [%] | inhibition [2] [%] | inhibition [3] [%] | inhibition [4] [%] | SMILES | IC50 (T47D) [µM] | IC50 (HCT-15) [µM] | IC50 (DU-145) [µM] | IC50 (HEK293) [µM]
22 | 77.2 | 0 | 38.8 | Oc1ccc(-c2cc(-c3ccc(Cl)cc3)nc(-c3cccs3)c2)cc1 | 6.45 | 6.47 | 7.66 | 4.52
44.6 | 80.9 | 55.2 | 68 | Oc1ccc(-c2cc(-c3ccccc3)nc(-c3ccc(Cl)cc3)c2)cc1 | 4.27 | 6.92 | 7.27 | 4.81
0 | 83.7 |  | 26 | Oc1ccc(-c2cc(-c3ccsc3)nc(-c3cccc(Cl)c3)c2)cc1 | 7.39 | 5.76 | 6.22 | 2.67
67.1 | 83.6 | 30.7 | 47.7 | Oc1ccc(-c2cc(-c3ccc(Cl)cc3)nc(-c3ccsc3)c2)cc1 | 5.49 | 6.24 | 6.94 | 4.86
